# Tests used:
# Staphylococcus aureus [1] = test: Antibacterial activity against Staphylococcus aureus ATCC 29213 harboring FtsZ 32 mutation after 20 hrs; format: functional; conditions: ATCC 29213, 20 h
# Procedure, shortened: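 Broth microdilution MIC per CLSI guidelines, compounds dissolved in DMSO. Resistant mutants were selected by serial passage of ATCC 29213 in LB at 37 °C with shaking at 250 rpm. Each 20 h culture started at half the MIC, and the concentration was doubled at each transfer. Growth inhibition was read by eye, in duplicate.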
# L929 = test: Cytotoxicity against mouse L929 cells by MTS assay; format: cell-based
# Procedure, shortened: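 MTS assay on L929 mouse fibroblasts; IC50 reported as the average of three independent measurements.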
# [2] = Selective index, ratio of IC50 for mouse L929 cells to MIC for Staphylococcus aureus ATCC 29213
# Procedure, shortened: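 Selectivity index calculated as L929 IC50 (μM) divided by S. aureus MIC (μM).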
# Staphylococcus aureus [3] = test: Antibacterial activity against multidrug-resistant Staphylococcus aureus isolate 2490 by broth microdilution assay; format: functional
# Procedure, shortened: (§1)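 Broth microdilution MIC per CLSI guidelines against clinical MRSA isolates, for β-lactams and test compound alone and in combination. Compounds were dissolved in DMSO. Growth was read by eye, in duplicate. FIC index = FIC(compound) + FIC(drug); synergy defined as FIC index ≤0.5.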
# Staphylococcus aureus [4] = test: Antibacterial activity against multidrug-resistant Staphylococcus aureus isolate 3411 by broth microdilution assay; format: functional; procedure, shortened: as §1
# Staphylococcus aureus [5] = test: Antibacterial activity against multidrug-resistant Staphylococcus aureus isolate 1717 by broth microdilution assay; format: functional; procedure, shortened: as §1
# Staphylococcus aureus [6] = test: Antibacterial activity against multidrug-resistant Staphylococcus aureus isolate 774 by broth microdilution assay; format: functional; procedure, shortened: as §1
# Staphylococcus aureus [7] = test: Antibacterial activity against multidrug-resistant Staphylococcus aureus isolate 1449 by broth microdilution assay; format: functional; procedure, shortened: as §1
# Staphylococcus aureus [8] = test: Synergistic antibacterial activity against multidrug-resistant Staphylococcus aureus isolate 3589 in presence of amoxicillin by broth microdilution assay; format: functional
# Staphylococcus aureus [9] = test: Synergistic antibacterial activity against multidrug-resistant Staphylococcus aureus isolate 3267 in presence of amoxicillin by broth microdilution assay; format: functional
# Procedure, shortened: (§2)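 CLSI broth microdilution on clinical MRSA isolates. MICs were measured for the β-lactam alone, the test agent alone and the two combined. Compounds were dissolved in DMSO, and growth inhibition was scored by eye. FIC index is the sum, over both agents, of MIC in combination divided by MIC alone. An FIC index ≤0.5 was taken as synergy.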
# Staphylococcus aureus [10] = test: Synergistic antibacterial activity against multidrug-resistant Staphylococcus aureus isolate 2973 in presence of amoxicillin by broth microdilution assay; format: functional; procedure, shortened: as §2
# Staphylococcus aureus [11] = test: Synergistic antibacterial activity against multidrug-resistant Staphylococcus aureus isolate 757 in presence of methicillin by broth microdilution assay; format: functional
# Staphylococcus aureus [12] = test: Synergistic antibacterial activity against multidrug-resistant Staphylococcus aureus isolate 254 in presence of cloxacillin by broth microdilution assay; format: functional; procedure, shortened: as §2
# Staphylococcus aureus [13] = test: Synergistic antibacterial activity against multidrug-resistant Staphylococcus aureus isolate 256 in presence of cloxacillin by broth microdilution assay; format: functional; procedure, shortened: as §2
# Staphylococcus aureus [14] = test: Synergistic antibacterial activity against multidrug-resistant Staphylococcus aureus isolate 2895 in presence of cloxacillin by broth microdilution assay; format: functional; procedure, shortened: as §2
# Staphylococcus aureus [15] = test: Synergistic antibacterial activity against multidrug-resistant Staphylococcus aureus isolate 1749 in presence of cloxacillin by broth microdilution assay; format: functional
# Procedure, shortened: (§3)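 Clinical MRSA isolate panel; compound and β-lactam tested alone and in combination by CLSI broth microdilution, compounds dissolved in DMSO, growth inhibition scored by eye, run in duplicate. FIC index = FIC(compound) + FIC(drug), each the MIC in combination divided by the MIC alone; an index ≤ 0.5 was called synergy.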
# Staphylococcus aureus [16] = test: Synergistic antibacterial activity against multidrug-resistant Staphylococcus aureus isolate 1402 in presence of cloxacillin by broth microdilution assay; format: functional; procedure, shortened: as §3
# Staphylococcus aureus [17] = test: Synergistic antibacterial activity against multidrug-resistant Staphylococcus aureus isolate 2919 in presence of cloxacillin by broth microdilution assay; format: functional; procedure, shortened: as §2
# Staphylococcus aureus [18] = test: Synergistic antibacterial activity against multidrug-resistant Staphylococcus aureus isolate 2490 in presence of cefuroxime by broth microdilution assay; format: functional; procedure, shortened: as §3
# Staphylococcus aureus [19] = test: Synergistic antibacterial activity against multidrug-resistant Staphylococcus aureus isolate 254 in presence of cefuroxime by broth microdilution assay; format: functional; procedure, shortened: as §2
# Staphylococcus aureus [20] = test: Synergistic antibacterial activity against multidrug-resistant Staphylococcus aureus isolate 2901 in presence of cefuroxime by broth microdilution assay; format: functional; procedure, shortened: as §2
# Staphylococcus aureus [21] = test: Synergistic antibacterial activity against multidrug-resistant Staphylococcus aureus isolate 1749 in presence of cefuroxime by broth microdilution assay; format: functional; procedure, shortened: as §3
# Staphylococcus aureus [22] = test: Synergistic antibacterial activity against multidrug-resistant Staphylococcus aureus isolate 774 in presence of cefuroxime by broth microdilution assay; format: functional
# Staphylococcus aureus [23] = test: Synergistic antibacterial activity against multidrug-resistant Staphylococcus aureus isolate 2224 in presence of meropenem by broth microdilution assay; format: functional; procedure, shortened: as §3
# Staphylococcus aureus [24] = test: Synergistic antibacterial activity against multidrug-resistant Staphylococcus aureus isolate 358 in presence of meropenem by broth microdilution assay; format: functional
# Staphylococcus aureus [25] = test: Synergistic antibacterial activity against multidrug-resistant Staphylococcus aureus isolate 1344 assessed as fractional Inhibitory concentration index in presence of amoxicillin by broth microdilution assay; format: functional
# Procedure, shortened: (§4)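 CLSI broth microdilution run on clinical MRSA isolates with each β-lactam alone, the test agent alone, and the two combined; agents dissolved in DMSO. Growth inhibition was read by eye. FIC index = FIC(compound) + FIC(β-lactam), where each FIC is the MIC in combination divided by the MIC alone. An index ≤0.5 was taken as synergy.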
# Staphylococcus aureus [26] = test: Synergistic antibacterial activity against multidrug-resistant Staphylococcus aureus isolate 200 assessed as fractional Inhibitory concentration index in presence of amoxicillin by broth microdilution assay; format: functional; procedure, shortened: as §4
# Staphylococcus aureus [27] = test: Synergistic antibacterial activity against multidrug-resistant Staphylococcus aureus isolate 2919 assessed as fractional Inhibitory concentration index in presence of methicillin by broth microdilution assay; format: functional
# Staphylococcus aureus [28] = test: Synergistic antibacterial activity against multidrug-resistant Staphylococcus aureus isolate 358 assessed as fractional Inhibitory concentration index in presence of methicillin by broth microdilution assay; format: functional
# Staphylococcus aureus [29] = test: Synergistic antibacterial activity against multidrug-resistant Staphylococcus aureus isolate 231 assessed as fractional Inhibitory concentration index in presence of cloxacillin by broth microdilution assay; format: functional; procedure, shortened: as §4
# Staphylococcus aureus [30] = test: Synergistic antibacterial activity against multidrug-resistant Staphylococcus aureus isolate 3332 assessed as fractional Inhibitory concentration index in presence of cloxacillin by broth microdilution assay; format: functional
# Staphylococcus aureus [31] = test: Synergistic antibacterial activity against multidrug-resistant Staphylococcus aureus isolate 1449 assessed as fractional Inhibitory concentration index in presence of cloxacillin by broth microdilution assay; format: functional; procedure, shortened: as §4
# Staphylococcus aureus [32] = test: Synergistic antibacterial activity against multidrug-resistant Staphylococcus aureus isolate 1344 assessed as fractional Inhibitory concentration index in presence of cefuroxime by broth microdilution assay; format: functional; procedure, shortened: as §4
# Staphylococcus aureus [33] = test: Synergistic antibacterial activity against multidrug-resistant Staphylococcus aureus isolate 3267 assessed as fractional Inhibitory concentration index in presence of cefuroxime by broth microdilution assay; format: functional
# Staphylococcus aureus [34] = test: Synergistic antibacterial activity against multidrug-resistant Staphylococcus aureus isolate 1449 assessed as fractional Inhibitory concentration index in presence of cefuroxime by broth microdilution assay; format: functional; procedure, shortened: as §4
# Staphylococcus aureus [35] = test: Synergistic antibacterial activity against multidrug-resistant Staphylococcus aureus isolate 2901 assessed as fractional Inhibitory concentration index in presence of meropenem by broth microdilution assay; format: functional
# Staphylococcus aureus [36] = test: Synergistic antibacterial activity against multidrug-resistant Staphylococcus aureus isolate 2895 assessed as fractional Inhibitory concentration index in presence of meropenem by broth microdilution assay; format: functional
smiles,measurement,setting,value
CCCCCCCCCNc1ccc(F)c(C(N)=O)c1F,MIC,Staphylococcus aureus [1],32 µg/mL
same,IC50,L929,> 100 µM
same,Selectivity Index,[2],>32
same,MIC,Staphylococcus aureus [3],16 µg/mL
same,MIC,Staphylococcus aureus [4],2 µg/mL
same,MIC,Staphylococcus aureus [5],2 µg/mL
same,MIC,Staphylococcus aureus [6],512 µg/mL
same,MIC,Staphylococcus aureus [7],4 µg/mL
same,MIC,Staphylococcus aureus [8],8 µg/mL
same,MIC,Staphylococcus aureus [9],2 µg/mL
same,MIC,Staphylococcus aureus [10],8 µg/mL
same,MIC,Staphylococcus aureus [11],4 µg/mL
same,MIC,Staphylococcus aureus [12],2 µg/mL
same,MIC,Staphylococcus aureus [13],1 µg/mL
same,MIC,Staphylococcus aureus [14],2 µg/mL
same,MIC,Staphylococcus aureus [15],0.5 µg/mL
same,MIC,Staphylococcus aureus [16],1 µg/mL
same,MIC,Staphylococcus aureus [17],1 µg/mL
same,MIC,Staphylococcus aureus [18],2 µg/mL
same,MIC,Staphylococcus aureus [19],4 µg/mL
same,MIC,Staphylococcus aureus [20],2 µg/mL
same,MIC,Staphylococcus aureus [21],2 µg/mL
same,MIC,Staphylococcus aureus [22],2 µg/mL
same,MIC,Staphylococcus aureus [23],8 µg/mL
same,MIC,Staphylococcus aureus [24],16 µg/mL
same,fractional inhibitory concentration index (FICI),Staphylococcus aureus [25],1.1
same,fractional inhibitory concentration index (FICI),Staphylococcus aureus [26],0
same,fractional inhibitory concentration index (FICI),Staphylococcus aureus [27],0.4
same,fractional inhibitory concentration index (FICI),Staphylococcus aureus [28],0.3
same,fractional inhibitory concentration index (FICI),Staphylococcus aureus [29],0.3
same,fractional inhibitory concentration index (FICI),Staphylococcus aureus [30],0.4
same,fractional inhibitory concentration index (FICI),Staphylococcus aureus [31],0.6
same,fractional inhibitory concentration index (FICI),Staphylococcus aureus [32],0.3
same,fractional inhibitory concentration index (FICI),Staphylococcus aureus [33],0
same,fractional inhibitory concentration index (FICI),Staphylococcus aureus [34],1.5
same,fractional inhibitory concentration index (FICI),Staphylococcus aureus [35],4
same,fractional inhibitory concentration index (FICI),Staphylococcus aureus [36],2.1

# — ChEMBL document CHEMBL4330069, “Boosting the efficacy of anti-MRSA β-lactam antibiotics via an easily accessible, non-cytotoxic and orally bioavailable FtsZ inhibitor” (Eur J Med Chem, 2019)
